The source of these data is ChEMBL document CHEMBL2401654, “Synthesis, characterization, and biological assessment of the four stereoisomers of the H(3) receptor antagonist 5-fluoro-2-methyl-N-[2-methyl-4-(2-methyl[1,3']bipyrrolidinyl-1'-yl)phenyl]benzamide” (Bioorg Med Chem Lett, 2013).

≈ marks a conversion by molar mass, not a printed value.

Data set [1] relates to Mus musculus. In words: Toxicity in mouse assessed as appearance of abnormal clinical signs at 3 to 30 mg/kg, po after 1 week. Format: organism-based. Further details: dose 3-30 mg/kg, route oral. The conditions noted are these: in vivo, 168 h. Put shortly:
(§1)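 Behavioral safety study in mice given single oral doses of 3, 10 and 30 mg/kg. Tremors, tail pinch response, body temperature, pupil size and body weight were scored at 2 and 6 h post dose. Clinical signs were observed over one week after dosing.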

A short description of data set [2]: Cmax in C57BL/6 mouse brain at 2 mg/kg, iv. Format: ADME, organism-based. Further details: dose 2 mg/kg, route intravenous. Put shortly:
(§2)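 Male C57BL/6 mice received a single intravenous dose of 2 mg/kg, formulated at 1 mg/mL in 50% 1-methyl-2-pyrrolidinone in saline. Plasma and brain concentrations were followed to derive PK parameters. Brain to plasma ratio was calculated from AUC.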

A short description of data set [3]: AUC (0 to infinity) in C57BL/6 mouse brain at 10 mg/kg, po. Format: ADME, organism-based. Further details: time infinity, dose 10 mg/kg, route oral. The method in brief: (§3)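 Male C57BL/6 mice were dosed orally at 10 mg/kg, formulated at 1 mg/mL in 5% DMSO/0.5% MC/0.2% tween 80. Plasma and brain were sampled for PK parameters. Brain to plasma ratio was based on AUC0-24.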

Data set [4] deals with Mus musculus. The data set is described as follows: Toxicity in mouse assessed as increase in tail pinch at => 10 mg/kg, po. Further details: dose 10 mg/kg, route oral. The conditions noted are these: in vivo. It is filed as organism-based. Put shortly: as §1
Data set [5] deals with Mus musculus. The data set is described as follows: Toxicity in mouse assessed as effect on pupil size at 3 to 30 mg/kg, po. It is filed as organism-based. Further details: dose 3-30 mg/kg, route oral. The conditions noted are these: in vivo. Put shortly:
as §1

Data set [6] in a line: Genotoxicity in micronucleus (unknown origin).
Data set [7] relates to Mus musculus. The data set is described as follows: Toxicity in mouse assessed as effect on body weight at 3 to 30 mg/kg, po. It is filed as organism-based. Further details: dose 3-30 mg/kg, route oral. As to conditions: in vivo. Put shortly:
as §1

Another data set concerns the target T1, Cytochrome P450 1A2 (Homo sapiens, UniProt P05177).
T1 sequence (P05177 whole entry): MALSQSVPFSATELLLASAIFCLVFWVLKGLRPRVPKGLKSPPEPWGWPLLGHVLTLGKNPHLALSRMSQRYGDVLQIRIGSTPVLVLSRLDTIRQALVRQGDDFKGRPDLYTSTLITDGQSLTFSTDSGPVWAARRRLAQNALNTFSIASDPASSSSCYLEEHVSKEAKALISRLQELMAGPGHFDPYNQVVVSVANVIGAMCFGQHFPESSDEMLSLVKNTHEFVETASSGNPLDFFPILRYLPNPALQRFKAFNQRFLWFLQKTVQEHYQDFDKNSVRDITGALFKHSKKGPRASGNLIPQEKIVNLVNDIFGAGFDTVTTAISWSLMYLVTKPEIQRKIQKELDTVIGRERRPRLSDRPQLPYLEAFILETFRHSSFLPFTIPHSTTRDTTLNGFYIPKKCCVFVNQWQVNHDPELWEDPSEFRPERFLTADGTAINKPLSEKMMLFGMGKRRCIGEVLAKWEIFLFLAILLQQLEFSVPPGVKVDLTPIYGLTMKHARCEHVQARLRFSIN
In words: Inhibition of CYP1A2 (unknown origin). Format: ADME.

Data set [8] is described as follows: Volume of distribution at steady state in C57BL/6 mouse at 2 mg/kg, iv. Format: ADME, organism-based. The conditions noted are these: in vivo, read-out: Vdss. Further details: dose 2 mg/kg, route intravenous. The method in brief: as §2
The target of the next data set is T2, Cytochrome P450 2B6 (Homo sapiens, UniProt P20813).
T2 sequence (P20813 whole entry): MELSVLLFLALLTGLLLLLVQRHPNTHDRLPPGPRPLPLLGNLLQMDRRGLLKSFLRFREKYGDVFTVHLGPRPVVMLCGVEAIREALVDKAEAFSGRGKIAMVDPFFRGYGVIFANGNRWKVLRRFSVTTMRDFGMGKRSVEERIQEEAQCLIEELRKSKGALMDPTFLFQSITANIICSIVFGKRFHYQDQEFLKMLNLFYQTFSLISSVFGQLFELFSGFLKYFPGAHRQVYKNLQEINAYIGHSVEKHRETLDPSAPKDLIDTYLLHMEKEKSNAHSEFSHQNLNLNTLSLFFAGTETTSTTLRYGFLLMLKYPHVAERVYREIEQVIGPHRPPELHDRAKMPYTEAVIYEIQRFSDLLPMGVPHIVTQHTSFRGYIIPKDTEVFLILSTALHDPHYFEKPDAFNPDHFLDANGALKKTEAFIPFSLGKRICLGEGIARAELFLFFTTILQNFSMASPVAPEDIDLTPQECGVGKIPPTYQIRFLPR
The data set is described as follows: Inhibition of CYP2B6 (unknown origin). It is filed as ADME.

The nature of data set [9]: AUC (0 to infinity) in C57BL/6 mouse plasma at 10 mg/kg, po. Further details: time infinity, dose 10 mg/kg, route oral. It is filed as ADME, organism-based. Put shortly: as §3
For the next data set, the target named is hERG (KCNH2) (Homo sapiens, UniProt Q12809). In words: Inhibition of human ERG transfected in CHO cells at 1 uM by patch clamp assay relative to control. Format: cell-based. As to conditions: CHO cells transfected with human ERG. Put shortly:
(§4)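 Whole-cell patch clamp on CHO cells stably transfected with the human ERG gene.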
Background: Patch clamp records ionic current or voltage across a cell membrane.

Data set [10] can be described thus: Distribution coefficient, log D of the compound. Format: physicochemical. As to conditions: octanol/water.
For another data set, the target named is Histamine H3 receptor (Rattus norvegicus, UniProt Q9QYN8). The data set is described as follows: Displacement of [3H]N-alpha-methylhistamine from recombinant rat histamine H3 receptor transfected in CHO cell membranes after 1 hr by scintillation counting analysis. Further details: species or system Membrane. Put shortly:
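Radioligand displacement of [3H]N-α-methylhistamine using membranes from CHO cells stably transfected with recombinant human or rat H3 receptor. Ki is presented as a range of multiple experiments (n ≥ 3).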
In general terms: Loss of bound radioactivity is the signal in a displacement assay; it reports binding, not function.

Data set [11] in a line: Drug metabolism in rat liver microsomes at 5 uM after 20 mins. Format: ADME, Microsome. As to conditions: read-out: Drug metabolism. Put shortly:
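Substrate at 5 µM incubated at 37 °C for 20 min with in-house liver microsome preparations (human, mouse or rat). Reported as the percentage of parent compound metabolized.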
In general terms: Liver microsomes are vesicles of endoplasmic reticulum, rich in cytochrome P450 enzymes.

In data set [12] the target is Voltage-gated inwardly rectifying potassium channel KCNH2 (Homo sapiens, UniProt Q12809). In words: Inhibition of human ERG transfected in CHO cells by patch clamp assay. It is filed as cell-based. Put shortly: as §4
For the next data set, the target named is Cytochrome P450 2D6 (Homo sapiens, UniProt P10635). The data set is described as follows: Inhibition of CYP2D6 (unknown origin). Format: ADME.
Data set [13] can be described thus: Cmax in C57BL/6 mouse plasma at 10 mg/kg, po. Further details: dose 10 mg/kg, route oral. Format: ADME, organism-based. The method in brief: as §3
For data set [14], the system named is Mus musculus. The data set is described as follows: Toxicity in mouse assessed as appearance of tremor at 30 mg/kg, po measured at 2 hrs. Format: organism-based. Further details: dose 30 mg/kg, route oral. The conditions noted are these: in vivo. Put shortly: as §1
The next data set deals with Cytochrome P450 2C9 (Homo sapiens, UniProt P11712). The data set is described as follows: Inhibition of CYP2C9 (unknown origin). Format: ADME.
Data set [15] in a line: Tmax in C57BL/6 mouse plasma at 2 mg/kg, iv. Format: ADME, organism-based. Further details: dose 2 mg/kg, route intravenous. Put shortly:
as §2

A further data set addresses Cytochrome P450 3A4 (Homo sapiens, UniProt P08684). The data set is described as follows: Inhibition of CYP3A4 (unknown origin). Format: ADME.
Data set [16] is described as follows: Solubility of the compound in PBS buffer at pH 7.4. It is filed as physicochemical. Put shortly:
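Solubility measured in PBS at pH 7.4.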

Sequence of Cytochrome P450 2D6 (P10635 whole entry): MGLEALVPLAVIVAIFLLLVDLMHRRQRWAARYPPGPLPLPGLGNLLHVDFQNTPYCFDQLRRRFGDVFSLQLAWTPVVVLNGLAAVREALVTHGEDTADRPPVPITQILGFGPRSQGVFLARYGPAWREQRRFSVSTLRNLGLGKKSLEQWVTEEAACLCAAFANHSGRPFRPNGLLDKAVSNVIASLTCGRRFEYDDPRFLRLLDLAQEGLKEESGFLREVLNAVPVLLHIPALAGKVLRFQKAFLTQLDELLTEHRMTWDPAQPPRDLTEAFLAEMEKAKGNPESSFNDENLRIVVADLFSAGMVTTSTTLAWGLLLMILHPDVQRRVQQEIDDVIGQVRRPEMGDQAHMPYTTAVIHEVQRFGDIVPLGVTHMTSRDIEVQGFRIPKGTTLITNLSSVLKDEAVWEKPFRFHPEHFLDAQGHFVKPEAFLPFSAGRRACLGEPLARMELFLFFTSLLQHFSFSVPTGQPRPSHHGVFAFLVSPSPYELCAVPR
Sequence of hERG (KCNH2) (Q12809 whole entry): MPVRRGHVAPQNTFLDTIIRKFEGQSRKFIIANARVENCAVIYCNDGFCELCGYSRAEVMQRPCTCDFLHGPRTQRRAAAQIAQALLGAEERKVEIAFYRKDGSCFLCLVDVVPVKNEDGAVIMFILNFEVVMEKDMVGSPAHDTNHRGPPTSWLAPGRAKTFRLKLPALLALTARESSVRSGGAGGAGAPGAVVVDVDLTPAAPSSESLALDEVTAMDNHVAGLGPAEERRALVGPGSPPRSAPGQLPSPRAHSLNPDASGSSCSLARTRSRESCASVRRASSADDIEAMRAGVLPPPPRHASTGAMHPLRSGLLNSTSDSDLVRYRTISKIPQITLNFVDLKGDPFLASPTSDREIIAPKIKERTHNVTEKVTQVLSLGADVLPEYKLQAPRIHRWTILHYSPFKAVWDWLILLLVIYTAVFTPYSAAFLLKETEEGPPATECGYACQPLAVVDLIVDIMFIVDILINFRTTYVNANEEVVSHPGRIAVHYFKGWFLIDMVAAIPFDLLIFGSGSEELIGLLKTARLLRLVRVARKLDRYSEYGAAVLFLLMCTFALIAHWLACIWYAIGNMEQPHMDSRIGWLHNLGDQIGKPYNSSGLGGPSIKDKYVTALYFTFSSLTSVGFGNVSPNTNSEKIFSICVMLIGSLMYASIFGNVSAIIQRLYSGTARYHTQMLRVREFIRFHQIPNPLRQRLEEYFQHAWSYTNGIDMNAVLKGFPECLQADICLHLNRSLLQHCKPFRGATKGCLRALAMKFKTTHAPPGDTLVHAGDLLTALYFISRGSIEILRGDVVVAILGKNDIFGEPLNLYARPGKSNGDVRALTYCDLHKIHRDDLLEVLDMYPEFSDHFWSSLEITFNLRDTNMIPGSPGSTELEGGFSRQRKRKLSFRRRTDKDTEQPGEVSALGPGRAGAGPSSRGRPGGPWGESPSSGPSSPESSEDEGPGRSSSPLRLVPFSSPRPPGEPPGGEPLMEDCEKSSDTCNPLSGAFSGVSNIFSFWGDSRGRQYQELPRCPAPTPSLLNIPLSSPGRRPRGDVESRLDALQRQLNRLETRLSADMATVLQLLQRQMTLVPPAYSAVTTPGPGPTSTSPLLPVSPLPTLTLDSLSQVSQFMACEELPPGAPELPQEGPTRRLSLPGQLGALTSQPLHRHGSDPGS
Sequence of Voltage-gated inwardly rectifying potassium channel KCNH2 (Q12809 whole entry): as above
Sequence of Cytochrome P450 3A4 (P08684 whole entry): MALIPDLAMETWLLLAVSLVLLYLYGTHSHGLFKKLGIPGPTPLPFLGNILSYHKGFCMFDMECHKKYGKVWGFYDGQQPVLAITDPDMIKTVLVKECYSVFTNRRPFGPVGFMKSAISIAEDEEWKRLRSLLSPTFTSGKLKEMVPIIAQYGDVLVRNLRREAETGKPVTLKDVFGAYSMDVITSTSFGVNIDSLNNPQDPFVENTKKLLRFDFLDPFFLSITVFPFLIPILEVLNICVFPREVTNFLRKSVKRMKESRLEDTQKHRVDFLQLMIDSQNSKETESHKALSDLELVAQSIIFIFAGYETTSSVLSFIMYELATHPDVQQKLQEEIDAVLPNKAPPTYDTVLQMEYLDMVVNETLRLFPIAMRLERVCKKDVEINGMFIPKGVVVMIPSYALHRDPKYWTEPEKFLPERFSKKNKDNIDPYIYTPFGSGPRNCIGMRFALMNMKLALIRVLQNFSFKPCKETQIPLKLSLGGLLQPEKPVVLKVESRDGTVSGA
Sequence of Histamine H3 receptor (Q9QYN8 whole entry): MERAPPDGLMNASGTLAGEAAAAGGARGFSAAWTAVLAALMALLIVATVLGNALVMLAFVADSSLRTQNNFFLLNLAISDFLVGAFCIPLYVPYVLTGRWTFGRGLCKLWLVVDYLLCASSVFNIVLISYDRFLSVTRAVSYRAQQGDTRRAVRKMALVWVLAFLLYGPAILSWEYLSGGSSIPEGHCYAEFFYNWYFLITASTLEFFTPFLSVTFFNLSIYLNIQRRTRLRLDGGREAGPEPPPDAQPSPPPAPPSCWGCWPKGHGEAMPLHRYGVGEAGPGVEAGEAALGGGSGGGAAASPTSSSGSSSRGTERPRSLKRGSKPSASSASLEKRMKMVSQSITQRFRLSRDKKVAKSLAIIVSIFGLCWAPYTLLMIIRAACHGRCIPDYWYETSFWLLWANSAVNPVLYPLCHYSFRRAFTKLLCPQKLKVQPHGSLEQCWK
Sequence of Cytochrome P450 2C9 (P11712 whole entry): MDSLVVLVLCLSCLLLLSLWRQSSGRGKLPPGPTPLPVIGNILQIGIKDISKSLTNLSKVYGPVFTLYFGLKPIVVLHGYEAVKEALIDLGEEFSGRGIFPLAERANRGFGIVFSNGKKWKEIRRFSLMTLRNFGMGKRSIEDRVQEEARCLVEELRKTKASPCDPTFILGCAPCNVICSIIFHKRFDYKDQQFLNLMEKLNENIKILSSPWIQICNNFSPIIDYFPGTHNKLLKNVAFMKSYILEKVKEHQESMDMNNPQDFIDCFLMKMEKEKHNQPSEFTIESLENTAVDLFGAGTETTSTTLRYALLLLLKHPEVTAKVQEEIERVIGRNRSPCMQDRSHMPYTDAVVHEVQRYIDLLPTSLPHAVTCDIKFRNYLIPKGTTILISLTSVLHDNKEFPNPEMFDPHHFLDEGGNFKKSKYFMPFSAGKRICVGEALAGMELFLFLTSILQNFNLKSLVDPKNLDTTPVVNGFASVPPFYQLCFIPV

Turning to `Cc1cc(N2CC[C@H](N3CCC[C@@H]3C)C2)ccc1NC(=O)c1cc(F)ccc1C`, the Activity result was “Non-toxic” in the data set with Mus musculus [1]; “Toxic” with Mus musculus [4]; “Non-toxic” in the data set with Mus musculus [5]; “Non-toxic” in data set [6]; “Non-toxic” in the data set on Mus musculus [7]; “Toxic” in the data set on Mus musculus [14]. In addition, the highest concentration (Cmax) (as a rule, the peak of the concentration-time curve) in data set [2] was found to be 4820 ng/mL; in data set [13], 1310 ng/mL. Besides, the AUC(0-inf) (in general, the area under the concentration-time curve extrapolated to infinity) in data set [3] was found to be 18000 ng·h/mL; in [9], 4000 ng·h/mL. Moreover, the IC50 (usually the concentration needed to halve the response being measured) is over 30 µM at Cytochrome P450 1A2; over 30 µM against Cytochrome P450 2B6; 1.1 µM in [12]; over 30 µM against Cytochrome P450 2D6; over 30 µM against Cytochrome P450 2C9; over 30 µM at Cytochrome P450 3A4. For the same compound, the Vd in data set [8] came to 5.2 L/kg. 1 µM produced 43.4% inhibition against hERG (KCNH2). Further, in [10], the logD (as a rule, lipophilicity at a set pH, counting ionised and neutral species) is 2.09. Moreover, the Ki – broadly, a measure of affinity in units of concentration, obtained from inhibition or displacement – on Histamine H3 receptor is 0.003 µM. For the same compound, the metabolised at 20 min, 5 µM in data set [11] came to 20%. The Tmax – broadly, the time from dosing to the highest level – in data set [15] came to 4.98 min. Also, in data set [16], the solubility (in general, the dissolved amount per volume that the medium holds) amounted to 293 µg/mL (≈ 742 µM).
